From ChEMBL document CHEMBL1129481, “Interactions of flavonoids and other phytochemicals with adenosine receptors” (J Med Chem, 1996)

Assays:
[1] = molecular target: T1, Adenosine receptor A3 (Homo sapiens) (UniProt P0DMS8); assay: Displacement of specific [125I]AB-MECA binding from human Adenosine A3 receptor expressed in HEK293 cells; type: cell-based; design: concentration or dose not given beside the values
T1 sequence (whole entry): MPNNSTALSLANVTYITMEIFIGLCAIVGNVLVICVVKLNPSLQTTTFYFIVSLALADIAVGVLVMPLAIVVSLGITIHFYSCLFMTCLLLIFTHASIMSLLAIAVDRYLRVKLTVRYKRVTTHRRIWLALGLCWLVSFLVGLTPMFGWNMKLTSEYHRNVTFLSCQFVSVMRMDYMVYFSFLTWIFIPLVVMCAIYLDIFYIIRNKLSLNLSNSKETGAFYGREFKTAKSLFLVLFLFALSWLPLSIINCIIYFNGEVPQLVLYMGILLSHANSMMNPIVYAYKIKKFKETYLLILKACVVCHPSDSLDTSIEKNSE
Outline: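 Membranes came from HEK-293 cells stably expressing human A3. Binding used Mg2+-free 50 mM Tris with 1 mM EDTA, pH 8.0, and 0.3 nM final [125I]AB-MECA. Compounds came from DMSO stock, ≤1% final. Duplicates ran 1 h at 37 or 25 °C, then filtration and γ-counting. Nonspecific binding was set with 100 μM (R)-PIA.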

[2] = molecular target: Adenosine receptor A2a (Rattus norvegicus) (UniProt P30543); assay: Displacement of [3H]-CGS- 21680 from Adenosine A2A receptor in rat striatal membranes at 10e-4 M; type: cell membranes; conditions: Membrane
Sequence of Adenosine receptor A2a (Rattus norvegicus) (P30543 whole entry): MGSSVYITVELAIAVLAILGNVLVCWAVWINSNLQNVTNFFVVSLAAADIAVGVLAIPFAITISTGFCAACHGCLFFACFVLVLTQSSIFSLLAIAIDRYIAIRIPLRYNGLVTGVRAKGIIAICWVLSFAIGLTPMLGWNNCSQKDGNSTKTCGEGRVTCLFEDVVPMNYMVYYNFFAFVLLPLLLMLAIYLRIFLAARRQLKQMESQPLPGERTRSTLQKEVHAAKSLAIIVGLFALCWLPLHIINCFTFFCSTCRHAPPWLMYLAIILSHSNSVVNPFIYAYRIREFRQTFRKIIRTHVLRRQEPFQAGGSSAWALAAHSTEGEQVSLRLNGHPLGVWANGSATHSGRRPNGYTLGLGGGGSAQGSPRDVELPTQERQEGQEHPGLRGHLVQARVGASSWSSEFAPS
Outline: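 Rat striatal membranes were prepared with adenosine deaminase (3 units/mL), including a 30 min step at 30 °C. The enzyme was kept during the [3H]CGS 21680 incubation.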

[3] = molecular target: T2, Adenosine receptor A1 (Rattus norvegicus) (UniProt P25099); assay: Displacement of [3H]PIA from Adenosine A1 receptor in rat brain membranes; type: cell membranes
T2 sequence (whole entry): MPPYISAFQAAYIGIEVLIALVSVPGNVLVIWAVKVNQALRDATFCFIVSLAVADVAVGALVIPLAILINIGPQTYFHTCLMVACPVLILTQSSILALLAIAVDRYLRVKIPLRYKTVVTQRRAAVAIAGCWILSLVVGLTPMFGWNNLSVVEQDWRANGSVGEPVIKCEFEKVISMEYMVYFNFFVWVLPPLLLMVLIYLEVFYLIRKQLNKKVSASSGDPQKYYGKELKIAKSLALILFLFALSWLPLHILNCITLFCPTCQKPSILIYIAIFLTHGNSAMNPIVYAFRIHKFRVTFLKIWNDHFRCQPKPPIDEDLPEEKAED
Outline: (§1)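 Rat cortical membranes were pretreated with adenosine deaminase (3 units/mL) for 30 min at 30 °C during preparation. The enzyme was also present during incubation with [3H]-(R)-PIA. Ki values were derived from displacement of specific binding.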

Adenosine receptor A3 = molecular target: T3, Adenosine receptor A3 (Homo sapiens, UniProt P0DMS8); assay: Displacement of [125I]AB-MECA binding to human Adenosine A3 receptor expressed in HEK293 cells; type: cell-based
T3 sequence (P0DMS8 whole entry): T1 sequence (whole entry)
Outline: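 Membranes came from HEK-293 cells stably expressing human A3. Compounds came from DMSO stock, ≤1% final. Duplicates ran 1 h at 37 or 25 °C, then filtration and γ-counting. Nonspecific binding was set with 100 μM (R)-PIA.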

Adenosine receptor A1 = molecular target: T4, Adenosine receptor A1 (Rattus norvegicus, UniProt P25099); assay: Displacement of specific [3H]PIA binding from adenosine A1 receptor in rat brain membranes.; type: cell membranes; outline: as §1
T4 sequence (P25099 whole entry): T2 sequence (whole entry)

Adenosine receptor A2a = Adenosine receptor A2a (Rattus norvegicus, UniProt P30543); assay: Affinity at Adenosine A2A receptor in rat striatal membranes by [3H]- CGS 21680 displacement.; type: cell membranes, Striatum, Membrane
Sequence of Adenosine receptor A2a (P30543 whole entry): as the sequence (P30543 whole entry) above
Outline: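 Rat striatal membranes were prepared with adenosine deaminase (3 units/mL), including a 30 min step at 30 °C.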

| Structure (SMILES) | Displacement [1] [%] | other results |
| --- | --- | --- |
| O=C1c2cc(O)c(O)cc2C2c3ccc(O)c(O)c3OCC12O (stereo not given) | < 10 | Displacement [2]: 28% |
| COc1cc2c(c(O)c1OC)c(=O)c1ccccc1n2C | 63 |  |
| COC1C=CC23c4cc5c(cc4C[N+](C)(CC2OC(C)=O)C3C1)OCO5 (stereo not given) | < 10 | Displacement [2]: < 10% |
| COc1ccc(-c2cc(=O)c3c(O)cc(OC)cc3o2)cc1 | 69 | Displacement [2]: < 10%; Displacement [3]: < 10% |
| O=c1c(-c2ccc(O)cc2)coc2cc(O)cc(O)c12 | 20 |  |
| COc1cc(OC)c2c(=O)c(OC)c(-c3cc(OC)c(OC)c(OC)c3)oc2c1 |  | Displacement [3]: < 10% |
| O=c1cc(-c2ccccc2)oc2cc(O)ccc12 | 41 |  |
| O=c1cc(-c2ccccc2)oc2c1ccc1ccccc12 | 71 |  |
| O=C1c2ccccc2-c2cc3c(cc21)OCO3 | 52 |  |
| COc1cc2c3c(c1)c1cc4c(cc1c(=O)n3CC2)OCO4 | < 10 | Displacement [2]: < 10% |
| COc1ccc(-c2cc(=O)c3ccc(O)cc3o2)cc1OC | 32 |  |
| COc1cc2c3c(oc(=O)c2cc1OC)CCCC3=O | < 10 |  |
| COc1ccc2c(=O)c(O)c(-c3ccc(O)c(O)c3)oc2c1 |  | Ki (Adenosine receptor A3): 1.38 µM |
| O=C1c2c(O)cc(O)cc2OC(c2ccc(O)c(O)c2)C1O (racemic) |  | Displacement [3]: < 10% |
| O=c1cc(-c2ccccc2)oc2cccc(O)c12 | 47 |  |
| COc1cc(O)c2c(c1)OC(c1ccc(O)cc1)CC2=O (stereo not given) |  | Ki (Adenosine receptor A1): 8.18 µM; Ki (Adenosine receptor A2a): 35.6 µM; Ki (Adenosine receptor A3): 3.4 µM |
| CCn1c2c(c3cc4c(cc3c1=O)OCO4)C(=O)CCC2 | 19 |  |
| COc1c(O)cc2oc(-c3ccc(O)cc3)cc(=O)c2c1O | 63 |  |
| Cc1ccc(-c2cc(=O)c3c(C)c(C)c(C)cc3o2)cc1 |  | Ki (Adenosine receptor A1): 1.29 µM; Ki (Adenosine receptor A3): 4.48 µM |
| O=c1cc(-c2ccccc2)oc2ccc3ccccc3c12 | 12 | Displacement [2]: < 10% |
| O=c1cc(-c2ccc(O)cc2)oc2cc(O)cc(O)c12 | 63 |  |
